The record followed here is ChEMBL document CHEMBL1122663, “Oligonucleotide structural parameters that influence binding of 5'-O-triphosphoadenylyl-(2'----5')-adenylyl-(2'----5')-adenosine to the 5'-O-triphosphoadenylyl-(2'----5')-adenylyl-(2'----5')-adenosine dependent endoribonuclease: chain length, phosphorylation state, and heterocyclic base” (J Med Chem, 1984).

Assay [1] has as its target T1, 2-5A-dependent ribonuclease (Mus musculus) (UniProt Q05921).
T1 sequence (whole entry): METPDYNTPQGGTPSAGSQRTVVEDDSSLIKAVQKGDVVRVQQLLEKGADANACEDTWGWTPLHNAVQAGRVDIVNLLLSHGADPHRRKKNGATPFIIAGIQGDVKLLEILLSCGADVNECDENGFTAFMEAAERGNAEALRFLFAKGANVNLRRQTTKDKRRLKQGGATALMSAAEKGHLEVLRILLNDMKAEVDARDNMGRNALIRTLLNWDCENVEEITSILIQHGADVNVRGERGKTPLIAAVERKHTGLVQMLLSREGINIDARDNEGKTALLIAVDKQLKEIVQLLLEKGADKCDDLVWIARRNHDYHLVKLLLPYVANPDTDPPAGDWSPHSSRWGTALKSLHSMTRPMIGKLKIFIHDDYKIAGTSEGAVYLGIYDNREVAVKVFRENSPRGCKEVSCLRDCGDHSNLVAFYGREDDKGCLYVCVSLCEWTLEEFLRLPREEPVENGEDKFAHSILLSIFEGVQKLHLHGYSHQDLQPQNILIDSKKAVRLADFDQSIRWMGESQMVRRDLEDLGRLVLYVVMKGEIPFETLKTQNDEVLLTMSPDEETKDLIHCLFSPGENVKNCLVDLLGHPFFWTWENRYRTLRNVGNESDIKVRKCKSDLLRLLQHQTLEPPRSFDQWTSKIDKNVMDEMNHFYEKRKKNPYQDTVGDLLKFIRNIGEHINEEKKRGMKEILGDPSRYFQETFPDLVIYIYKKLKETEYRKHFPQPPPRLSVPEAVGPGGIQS
Description: Molar concentration needed to give 50% prevention of 2-5A (Adenosine dependent endoribonuclease).

Assay [2] deals with T1, 2-5A-dependent ribonuclease (Mus musculus). Kind of assay: Molar concentration required to displace 50% of the radiolabeled probe from 2-5A (Adenosine dependent endoribonuclease) in endonuclease-nitrocellulose complex. The method in brief: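 Radiobinding assay of Knight et al. on the 2-5A-dependent endoribonuclease from mouse L cells. Oligomer is added against the radiolabeled probe ppp5'A2'p5'A2'p5'A2'p5'A3'[³²P]p5'C3'p. The value is the oligomer concentration that prevents 50% of the added probe from binding the endonuclease.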

The structures appear in SMILES notation.

Regarding `O=P(O)(O)OP(=O)(O)OP(=O)(O)OCC1OC(n2cnc3c(O)ncnc32)C(OP(=O)(O)OCC2OC(n3cnc4c(O)ncnc43)C(OP(=O)(O)OC[C@H]3OC(n4cnc5c(O)ncnc54)[C@H](O)[C@@H]3O)C2O)C1O` (some centres undefined), the Concentration in assay [1] was over 0.00013; in assay [2], 2.6e-07.

For the compound `Nc1ncnc2c1ncn2[C@@H]1O[C@H](COP(=O)(O)O[C@@H]2[C@H](O)[C@@H](COP(=O)(O)O[C@@H]3[C@H](O)[C@@H](COP(=O)(O)O[C@@H]4[C@H](O)[C@@H](COP(=O)(O)O)O[C@H]4n4cnc5c(N)ncnc54)O[C@H]3n3cnc4c(N)ncnc43)O[C@H]2n2cnc3c(N)ncnc32)[C@@H](O)[C@H]1O`, the Concentration in assay [1] amounted to 1e-06; in assay [2], 7e-10.

Regarding `Nc1ncnc2c1ncn2[C@@H]1O[C@H](COP(=O)(O)O[C@@H]2[C@H](O)[C@@H](COP(=O)(O)O[C@@H]3[C@H](O)[C@@H](COP(=O)(O)O)O[C@H]3n3cnc4c(N)ncnc43)O[C@H]2n2cnc3c(N)ncnc32)[C@@H](O)[C@H]1O` (stereo in doubt; 2), the Concentration came to 1e-06 in assay [1] and 8e-10 in assay [2]. On the same counts, the results for `Nc1ncnc2c1ncn2[C@@H]1O[C@H](COP(=O)(O)O[C@@H]2[C@H](O)[C@@H](COP(=O)(O)O[C@@H]3[C@H](O)[C@@H](COP(=O)(O)O[C@@H]4[C@H](O)[C@@H](CO)O[C@H]4n4cnc5c(N)ncnc54)O[C@H]3n3cnc4c(N)ncnc43)O[C@H]2n2cnc3c(N)ncnc32)[C@@H](O)[C@H]1O` are 1e-05 and 2.2e-08.

In assay [2], `Nc1ncnc2c1ncn2[C@@H]1O[C@H](COP(=O)(O)O[C@@H]2[C@H](O)[C@@H](COP(=O)(O)O[C@@H]3[C@H](O)[C@@H](COP(=O)(O)O)O[C@H]3n3cnc4c(N)ncnc43)O[C@H]2n2cnc3c(N)ncnc32)[C@@H](O)[C@H]1O` (stereo in doubt; 11) displayed a Concentration of 2e-09. Consider `Nc1ncnc2c1ncn2[C@@H]1O[C@H](COP(=O)(O)O[C@@H]2[C@H](O)[C@@H](COP(=O)(O)O)O[C@H]2n2cnc3c(N)ncnc32)[C@@H](O)[C@H]1OP(=O)(O)O`, for which the Concentration in assay [2] was 4e-07. As for `Nc1ncnc2c1ncn2C1O[C@H](COP(=O)(O)O[C@H]2C(n3cnc4c(N)ncnc43)O[C@H](COP(=O)(O)O)[C@H]2O)[C@@H](O)[C@H]1O` (some centres undefined), the Concentration in assay [1] is over 0.0002; in assay [2], 2e-05. On the same counts, the results for `O=P(O)(O)OC[C@H]1OC(n2cnc3c(O)ncnc32)[C@H](OP(=O)(O)OC[C@H]2OC(n3cnc4c(O)ncnc43)[C@H](OP(=O)(O)OC[C@H]3OC(n4cnc5c(O)ncnc54)[C@H](O)[C@@H]3O)[C@@H]2O)[C@@H]1O` (some centres undefined) are over 0.0001 and 3.3e-06. In assay [2], `Nc1ncnc2c1ncn2C1O[C@H](COP(=O)(O)O[C@H]2C(n3cnc4c(N)ncnc43)O[C@H](COP(=O)(O)O[C@H]3C(n4cnc5c(N)ncnc54)O[C@H](COP(=O)(O)O[C@H]4C(n5cnc6c(N)ncnc65)O[C@H](COP(=O)(O)O[C@H]5C(n6cnc7c(N)ncnc76)O[C@H](COP(=O)(O)O[C@H]6C(n7cnc8c(N)ncnc87)O[C@H](COP(=O)(O)O)[C@H]6O)[C@H]5O)[C@H]4O)[C@H]3O)[C@H]2O)[C@@H](O)[C@H]1O` (some centres undefined) had a Concentration of 1e-09. The same measure, in the same setting: to `Nc1ncnc2c1ncn2[C@@H]1O[C@H](COP(=O)(O)O[C@@H]2[C@H](O)[C@@H](COP(=O)(O)O)O[C@H]2n2cnc3c(N)ncnc32)[C@@H](OP(=O)(O)O)[C@H]1O` belongs 4e-06.

For the compound `Nc1ncnc2c1ncn2C1O[C@H](COP(=O)(O)O[C@H]2C(n3cnc4c(N)ncnc43)O[C@H](COP(=O)(O)O[C@H]3C(n4cnc5c(N)ncnc54)O[C@H](COP(=O)(O)O[C@H]4C(n5cnc6c(N)ncnc65)O[C@H](COP(=O)(O)O[C@H]5C(n6cnc7c(N)ncnc76)O[C@H](COP(=O)(O)O)[C@H]5O)[C@H]4O)[C@H]3O)[C@H]2O)[C@@H](O)[C@H]1O` (some centres undefined), the Concentration in assay [1] was found to be 5e-07; in assay [2] it was 9e-10. Regarding `Nc1ncnc2c1ncn2C1O[C@H](COP(=O)(O)O[C@H]2C(n3cnc4c(N)ncnc43)O[C@H](COP(=O)(O)O[C@H]3C(n4cnc5c(N)ncnc54)O[C@H](COP(=O)(O)O[C@H]4C(n5cnc6c(N)ncnc65)O[C@H](COP(=O)(O)O[C@H]5C(n6cnc7c(N)ncnc76)O[C@H](CO)[C@H]5O)[C@H]4O)[C@H]3O)[C@H]2O)[C@@H](O)[C@H]1O` (some centres undefined), the Concentration in assay [1] is 7e-06; in assay [2], 1.3e-08.

`Nc1ncnc2c1ncn2C1OC(CO)C(O)C1OP(=O)(O)OC[C@H]1OC(n2cnc3c(N)ncnc32)[C@H](O)[C@@H]1O` (some centres undefined) yielded a Concentration in assay [1] of over 0.001. For the compound `Nc1ncnc2c1ncn2[C@@H]1O[C@H](COP(=O)(O)O[C@@H]2[C@H](O)[C@@H](COP(=O)(O)O[C@@H]3[C@H](O)[C@@H](CO)O[C@H]3n3cnc4c(N)ncnc43)O[C@H]2n2cnc3c(N)ncnc32)[C@@H](O)[C@H]1O`, the Concentration in assay [1] is over 0.0001; in assay [2], 8e-07.

`Nc1ncnc2c1ncn2C1O[C@H](COP(=O)(O)O[C@H]2C(n3cnc4c(N)ncnc43)O[C@H](COP(=O)(O)O[C@H]3C(n4cnc5c(N)ncnc54)O[C@H](COP(=O)(O)O[C@H]4C(n5cnc6c(N)ncnc65)O[C@H](COP(=O)(O)O[C@H]5C(n6cnc7c(N)ncnc76)O[C@H](COP(=O)(O)O[C@H]6C(n7cnc8c(N)ncnc87)O[C@H](CO)[C@H]6O)[C@H]5O)[C@H]4O)[C@H]3O)[C@H]2O)[C@@H](O)[C@H]1O` (some centres undefined) yielded a Concentration in assay [2] of 1.3e-08. Turning to `O=c1ccn(C2O[C@H](COP(=O)(O)O[C@H]3C(n4ccc(=O)[nH]c4=O)O[C@H](COP(=O)(O)O[C@H]4C(n5ccc(=O)[nH]c5=O)O[C@H](COP(=O)(O)O)[C@H]4O)[C@H]3O)[C@@H](O)[C@H]2O)c(=O)[nH]1` (some centres undefined), the Concentration in assay [1] was over 0.0001; in assay [2], 1.1e-06. As to `Nc1ncnc2c1ncn2[C@@H]1O[C@H](COP(=O)(O)O[C@@H]2[C@H](O)[C@@H](COP(=O)(O)O[C@@H]3[C@H](O)[C@@H](COP(=O)(O)OP(=O)(O)OP(=O)(O)O)O[C@H]3n3cnc4c(N)ncnc43)O[C@H]2n2cnc3c(N)ncnc32)[C@@H](O)[C@H]1O`, in assay [2], the Concentration is 5e-10.

On to `Nc1ccn(C2O[C@H](COP(=O)(O)O[C@H]3C(n4ccc(N)nc4=O)O[C@H](COP(=O)(O)O[C@H]4C(n5ccc(N)nc5=O)O[C@H](COP(=O)(O)O)[C@H]4O)[C@H]3O)[C@@H](O)[C@H]2O)c(=O)n1` (some centres undefined), for which the results for the Concentration in assay [1] and in assay [2] were over 0.0001 and 3.3e-06, respectively.
